EphB4 ephrin blk – antagonists of human EphB4-ephrin-B2 interaction | P54760 | EphB4 LBD / TNYL-RAW-Alexa532 peptide, fluorescence polarization | inhibition, % at 7 µM | 0.15% of 97,000 active | AID 720;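 active means inhibition above the screen-wide mean inhibition plus 3 SD, cut at about 15% in these data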
FAK blocker – inhibitors of human focal adhesion kinase; Q05397; biochemical FAK kinase activity assay; inhibition, %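 (tested at 7 µM)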; 0.84% of 97,000 active; AID 727; in the data active means inhibition above about 19%
Rev-RRE block – HIV Rev-RRE protein-RNA interaction inhibition; inhibition, % at 8 µM; P05866; Rev peptide-RRE RNA binding, FRET; 0.79% of 97,000 active;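 active means inhibition above the screen-wide mean plus 3 SD, cut at about 35% in these data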
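Test system – labelled RRE RNA duplex and labelled Rev peptide · Signal – fluorescein-to-Cy5 FRET, 480 nm excitation · Evaluation – % inhibition of FRET ratio versus controls · Benchmarks – DMSO low control, neomycin B high control · Incubation – 5 min RNA-compound premix plus 15 min binding step, 25 °C · Medium – HEPES pH 7.5 salt buffer with EDTA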
PLK1 inh – PLK1 (human) kinase inhibition; P53350; recombinant PLK1 kinase, TR-FRET peptide phosphorylation; AID 619; inhibition, % at 10 µM; 0.53% of 97,000 active;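 active means inhibition of 50% or more in the single-concentration screen; inactive means inhibition below 50%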
Cav32 inh – blocks human Cav3.2 T-type calcium channel | O95180 | 4% of 100,000 active | AID 449739 | B-score at 10 µM | Cav3.2-expressing cells, Fluo-4 calcium fluorescence FDSS; active compounds read low;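 active means single-dose well whose peak fluorescence ratio is a statistical outlier from its plate by either plate-standardised score or position-corrected B-score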
PLK1 PBD inh – inhibitors of human Plk1 polo box domain binding. 0.13% of 97,000 active. AID 693. Plk1 PBD phosphopeptide binding, fluorescence polarization. P53350. inhibition, %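 (tested at about 20 µM)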; in the data active means inhibition above about 34%, passing the limit was not always enough
A number is an active result; - = inactive; . = no result given; [ ] = remark or other dose. This is a sample that favours compounds with a hit; in the whole collection about 5.3% have one here.

SMILES	EphB4 ephrin blk	FAK blocker	Rev-RRE block	PLK1 inh	Cav32 inh	PLK1 PBD inh
COc1cccc(N=Nc2c(N)[nH]n3c(=O)cc(-c4ccccc4)nc23)c1	-	-	-	-	.	-
COc1ccc(N=Cc2sc(O)c3ccccc23)cc1	-	-	128.8[fluorescence artefact?]	-	-	-
O=C(O)c1cc(S(=O)(=O)Nc2ccc3c(c2)OCCO3)c(Cl)cc1Cl	.	.	.	.	-	.
C#CCOCCOCCOCCNc1nc(N2CCN(C(=O)[C@H](CCC(=O)O)n3cc(C(N)CC(C)C)nn3)CC2)nc(N2CCN(C(=O)[C@H](CCC(=O)O)n3cc(C(N)CC(C)C)nn3)CC2)n1 (some centres undefined)	.	.	.	.	-	.
COc1ccc(-n2c(SCC(=O)NCc3ccco3)nc3c([nH]c4ccccc43)c2=O)cc1	-	-	-	-	-	-
O=C(Nc1ccc2c(c1)OCO2)C(c1ccc(Cl)cc1)N1CCN(C(=O)c2ccco2)CC1 (centres undefined)	-	-	-	-	-4.3	-
CN1CCc2c(sc3c2C(=O)NC(c2ccccn2)N3)C1 (centres undefined)	-	-	43	-	-	-
CCC(C(=O)Nc1cccc(C(F)(F)F)c1)c1ccccc1 (centres undefined)	-	-	-	-	-6.8	-
N#Cc1ccc(CSc2nnc(-c3cccs3)n2-c2ccccc2)cc1	-	-	-	-	-5.8	-
N#Cc1c(NCCO)nc(NCc2ccccc2)c2c1CCN(Cc1ccccc1)C2	-	-	-	-	-3.6	-
CCC(CC)NC(=O)Cc1ccccc1[N+](=O)[O-]	-	-	-	-	-	-
O=C1C2C(c3ccccc3)CC=CC2[C@H](c2cccc([N+](=O)[O-])c2)N1Cc1ccccc1 (some centres undefined)	.	.	.	.	-	.
O=C(CSc1nc(O)c(C2CCCCC2)c(=O)[nH]1)Nc1ccc(Cl)cc1	.	.	.	.	-7.8	.
O=C(Nc1cc(C(F)(F)F)ccc1N1CCOCC1)C1Cc2ccccc2CN1C(=O)c1ccco1 (centres undefined)	-	-	-	-	-8.8	-
O=C(CN(C(=O)C1CSC(=O)C1)c1ccccc1F)NCc1ccc2c(c1)OCO2 (centres undefined)	-	-	-	-	-3.8	-
NC(=O)Nc1ccc2c(c1)OCCO2	-	-	-	-	-	-
CCOc1nnnc2c1sc1nc(N3CCOCC3)c3c(c12)CCCC3	-	-	-	-	-	-
COc1ccc(C2CN=NC23CCCc2ccccc2C3=O)cc1 (centres undefined)	-	-	-	-	-4.18	-
CCCCN1C(=O)C(O)=C(C(C)=O)C1c1ccccc1 (centres undefined)	-	-	-	-	-	-
Cc1c(NC(=O)c2cc3nc(-c4ccc(Cl)cc4)cc(C(F)(F)F)n3n2)c(=O)n(-c2ccccc2)n1C	-	-	-	-	-	-
Cc1ccc(Cl)cc1N(Cc1ccc(C(=O)NCc2cccnc2)cc1)S(=O)(=O)c1ccccc1	-	-	-	-	.	-
O=C(NCCCc1ccccc1)C1CC(=O)N(c2ccc3c(c2)OCCO3)C1 (centres undefined)	-	-	-	-	-	-
O=C(CN(Cc1ccc(F)cc1)C(=O)c1ccco1)NCc1ccc(F)cc1	-	-	-	-	-	-
O=C(Nc1ccccc1)[C@@H]1CC=C[C@@H]2CCN(Cc3ccc(Cl)c(Cl)c3)C(=O)[C@@H]21	.	.	.	.	-	.
COc1ccc(-c2cc(C#N)nc(N3CCNCC3)n2)cc1	-	-	-	55	.	-
SMILES	EphB4 ephrin blk	FAK blocker	Rev-RRE block	PLK1 inh	Cav32 inh	PLK1 PBD inh
N#CC1(C#N)CC(C=O)=C(N)C1(C#N)CC(=O)c1ccc(F)cc1 (centres undefined)	-	-	84[fluorescence artefact?]	-	-	-
Cc1cc(C)cc(NC(=S)NCCN2CCOCC2)c1	-	-	-	-	-	-
CN(C)CCNc1oc(COc2ccc(Cl)cc2Cl)nc1C#N	-	-	-	-	-	-
O=S(=O)(N/N=C1\CC(c2ccccc2)Oc2ccccc21)c1ccccc1 (centres undefined)	-	-	-	-	-7.7	-
CC(C)(C)OC(=O)NCCc1nnc(SCc2ccc(Cl)cc2)o1	-	-	-	-	-	-
CCC(c1nnnn1C(C)(C)C)N1CCN(c2cc(Cl)ccc2C)CC1 (centres undefined)	-	-	-	-	-3.78	-
O=C(O)c1ccccc1-c1ccccc1C(=O)NCCCO	-	-	-	-	-	-
CC1(C)CC2CC(C)(CN2C(=O)COC(=O)c2ccc(Cl)cc2N)C1 (centres undefined)	-	-	-	-	-	-
CC(=O)N(Cc1ccco1)C1(C(=O)NC2CCCC2)CCCCC1	-	-	-	-	-	-
Cc1ccc(S(=O)(=O)NC(CC(=O)n2nc(C)cc2C)c2ccccc2)cc1 (centres undefined)	-	-	-	-	-6.3	-
C(=N\c1nc2ccccc2[nH]1)/c1cccs1	.	.	.	.	3.1	.
O=C(NCCc1ccccc1)C(=O)NCC1(c2ccccc2)CCCC1	-	-	-	-	-	-
COc1cc(C(CCN2CCCCC2)c2c(OC)cc(OC)c3c(C)cc(=O)oc23)cc(OC)c1OC (centres undefined)	.	.	.	.	-	.
COc1ccc(/C(O)=C/c2nc3ccccc3n(-c3ccccc3)c2=O)cc1	-	-	78	-	-	-
Cc1nn(-c2ccccc2)c(Cl)c1C1C(C#N)=C(N)Oc2c1c(C)nn2-c1ccccc1 (centres undefined)	-	-	-	-	-	-
CCOC(=O)C1=C(O)/C(=C/c2ccc(C)o2)SC1=NC(=O)c1ccccc1C	-	-	69	-	.	-
COc1ccc(NC2CC(=O)N(C(C)C)C2=O)cc1 (centres undefined)	-	-	-	54	-	-
COc1cccc(SCc2noc(C(=O)NCC3CC3)c2C(=O)NCC2CC2)c1	.	.	.	.	-	.
CCOc1ccc(S(=O)(=O)N/N=C2/CC(c3ccccc3)Oc3ccccc32)cc1 (centres undefined)	-	-	-	-	-7.1	-
CCOC(=O)c1c(N)nn(C(=O)C(C)(C)C)c1-c1ccccc1	-	-	-	-	-	-
N#Cc1nc(COc2ccccc2F)oc1NCc1ccc(F)cc1	-	-	-	-	-	-
CCOC(=O)C1CCN(CC(O)COc2ccc(C(C)=O)cc2)CC1 (centres undefined)	-	-	-	65.5	-	-
O=C(CCc1nc2cccnc2n1Cc1ccccc1)NCCc1ccc(Cl)cc1	-	-	-	-	-7.21	-
C=C1CC2C(=O)N(Cc3cc(OC)ccc3OC)C(C(=O)OCC)(C(=O)OCC)C1N2C(=O)OC(C)(C)C (centres undefined)	.	.	.	.	-	.
Cc1cc(NC(=O)CCC(=O)N(CCc2ccccc2)C(C(=O)NC2CCCC2)c2ccco2)no1 (centres undefined)	-	-	-	-	-3.7	-
SMILES	EphB4 ephrin blk	FAK blocker	Rev-RRE block	PLK1 inh	Cav32 inh	PLK1 PBD inh
Cc1cc(NC(=O)CCC(=O)N(Cc2ccco2)C(C(=O)NC2CCCCC2)c2ccccc2)no1 (centres undefined)	-	-	-	-	-4.4	-
O=C1S/C(=C/c2ccc(N3CCOCC3)o2)C(=O)N1Cc1c(F)cccc1Cl	-	-	126[fluorescence artefact?]	-	-	-
CC(C)[C@@H]1NC(=O)c2cc([N+](=O)[O-])cc(I)c2NCCCC[C@@H](C(=O)NC(CC(=O)O)C(N)=O)NC(=O)[C@H](CO)NC1=O (some centres undefined)	.	.	.	.	-	.
O=C(CSc1nnnn1C1CCCCC1)N1c2ccccc2Sc2ccccc21	-	-	-	-	-6	-
N#CCSc1nnc(-c2cccnc2)n1-c1ccccc1	-	-	-	-	-	-
COc1ccc(C2=Nn3c(nnc3-c3ccc(OC)cc3)SC2)cc1	-	-	-	-	-7.2	-
Cn1nc(C(F)(F)F)c(/C=N/OC(=O)c2ccccc2Cl)c1SCc1ccc(Cl)cc1	-	-	-	-	-5	-
NC(=O)CC(NC(=O)c1cccc(Br)c1)c1ccc(NCCN2CCOCC2)c([N+](=O)[O-])c1 (centres undefined)	.	.	.	.	-	.
Cc1cc2nc(N)sc2cc1[N+](=O)[O-]	-	-	-	-	-	-
